From PubChem BioAssay
Only a selection was taken, and hits are over-represented in it overall.
HEK293 NFkB inh = inhibitors of PMA/ionomycin-induced NF-kB reporter, primary screen, antigen receptor NF-kB inhibitor project, cell-based, HEK-293 luciferase reporter, luminescence. inhibition, % at 3 µM. HEK-293 NF-kB luciferase reporter. AID 465, 2006. hit rate 0.21% among 62,000;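 active means inhibition above the mean of all tested compounds plus 3 SD, cut at about 40% in these data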;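 further: 0% = stimulated DMSO wells and 100% = 10 µM reference inhibitor 5653914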
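Reagent: PMA plus ionomycin mix as NF-kB-activating stimulus. Assay system: NF-kB luciferase reporter HEK-293 cells. Technique: luminescence from luciferase substrate reagent. Incubation: 1 h compound pre-incubation, 16 h PMA/ionomycin at 37 °C. Benchmarks: DMSO only as uninhibited control, 10 µM reference inhibitor as full inhibition. Repeats: tested once.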
DAT uptake mod = changed hDAT dopamine uptake under cocaine IC80, either direction, primary screen, cocaine antagonist project, cell-based, LLC-PK1 hDAT, [14C]-dopamine uptake, MLSMR. LLC-PK1 hDAT cells, [14C]-dopamine uptake with cocaine IC80; actives deviate in either direction. hit rate 1.3% among 110,000. B-score at 10 µM;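 active means Z score or B-score, a plate-position-corrected score, falls beyond the plate's 99.7% confidence bounds, in either direction; inactive means both scores lie inside the 99.7% bounds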;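 further: scored against the spread of the other compound wells on the same plate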
AP ELISA ortho = alternative complement pathway inhibitors, primary screen, biochemical, ELISA, human serum, orthogonally pooled compounds; hit rate 0.08% among 62,000; LPS-coated ELISA, C3 deposition; tested in compound mixtures; inhibition, % at 5 µM;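 active means inhibition above 30% in each of the two pooled mixtures holding the compound, so the lower value exceeds 30%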;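 further: 0% = serum in Mg-EGTA without compound and 100% = EDTA serum blank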
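Assay system: Human serum alternative complement pathway, C3 deposition on LPS-coated wells | Incubation: 1 h serum-compound exposure at 37 °C | Doses: 5 µM per compound in ten-compound mixtures | Read-out: Percent inhibition | Technique: ELISA with HRP anti-human C3 antibody, TMB substrate, absorbance 450 nm | Replication: Two pool placements per compound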
Ec RNAP inh = E. coli RNAP inhibitors, biochemical; E. coli RNA polymerase, fluorescence transcription assay; hit rate 0.2% among 62,000; DNA-directed RNA polymerase subunit beta (Escherichia coli (strain K12)), P0A8V2; inhibition, %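 (tested at 10 µM)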; in the data active means inhibition above about 20%;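 further: 0% = enzyme without compound and 100% = no enzyme blank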
D1 mod = D1 CRE-luciferase signal change, two-sided – cell-based, HEK293 D1, dopamine EC30, D1 allosteric modulator project, primary screen; D(1A) dopamine receptor (Homo sapiens), P21728; dopamine EC30 potentiation; actives deviate in either direction; B-score at 10 µM; hit rate 5.9% among 58,000; AID 641, 2007;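 active means luminescence count or its row- and column-corrected plate score outside the 99.7% band of the plate's sample wells, on either side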
Target sequence (P21728 whole entry, looked up): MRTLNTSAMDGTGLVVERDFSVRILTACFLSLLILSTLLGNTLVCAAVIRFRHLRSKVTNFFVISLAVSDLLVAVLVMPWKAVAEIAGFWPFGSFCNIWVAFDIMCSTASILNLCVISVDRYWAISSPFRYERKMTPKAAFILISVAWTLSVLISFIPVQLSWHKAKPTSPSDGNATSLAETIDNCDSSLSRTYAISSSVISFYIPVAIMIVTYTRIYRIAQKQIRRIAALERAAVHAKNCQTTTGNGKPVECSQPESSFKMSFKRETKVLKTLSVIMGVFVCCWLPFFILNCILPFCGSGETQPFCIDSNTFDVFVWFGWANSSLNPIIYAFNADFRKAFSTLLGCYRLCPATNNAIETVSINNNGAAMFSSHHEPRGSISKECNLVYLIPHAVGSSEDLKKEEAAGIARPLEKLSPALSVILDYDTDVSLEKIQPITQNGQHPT
D1 mod confirm = D1 receptor positive allosteric modulators, retest, confirmation, cell-based, HEK293 D1, CRE-luciferase, duplicate; shares compounds with D1 mod; dopamine EC30 potentiation; active compounds read high; luminescence at 10 µM; hit rate 88% among 2,200; AID 642, 2007;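 active means luminescence in either of two replicates above the same-plate mean plus 3 SD of the low-dose dopamine control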
D1 ag no DA = D1 receptor agonism without dopamine, confirmation, mechanism study for D1 allosteric modulator project, cell-based, HEK293 D1, CRE-luciferase, secondary assay 1; luminescence at 10 µM; AID 646, 2007; shares compounds with D1 mod; luminescence, no dopamine; active compounds read high; hit rate 0.8% among 1,900; in the data active means luminescence above about 3900
Isoprot counter = alters isoproterenol CRE-luciferase response in HEK293 cells; shares compounds with D1 mod; HEK293 D1 CRE-luciferase, isoproterenol EC30 counter-screen; calls only at 10 µM; hit rate 63% among 2,200; AID 647;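 active means luminescence in either replicate above plate mean of wells with a partly effective reference agonist dose plus 3 SD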;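 further: isoproterenol raises cAMP through native beta-adrenoceptor Gs so signal bypasses D1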
* hit, by the source's call.

`CNc1nc(SCc2ccccc2)nc(N2CCOCC2)n1` gave HEK293 NFkB inh 15, DAT uptake mod 0.18, AP ELISA ortho 15, Ec RNAP inh 4, D1 mod 11*, D1 mod confirm 24896*, D1 ag no DA 1672 and Isoprot counter active.
`CC(C)C(=O)NC(=S)Nc1ccc(S(=O)(=O)N(C)Cc2ccccc2)cc1` gave DAT uptake mod 0.66.
`c1ccc(Nc2ccccc2Nc2ccccn2)nc1` gave HEK293 NFkB inh 11, DAT uptake mod 0.69, AP ELISA ortho 4, Ec RNAP inh -1 and D1 mod 0.47.
CC1(C)CC(NCc2ccc3c(c2)OCO3)CCO1 (stereo unspecified) was read as DAT uptake mod -0.77.
C=CCNc1nc2c(c(=O)[nH]c(=O)n2C)n1CCCCC was read as HEK293 NFkB inh 4, DAT uptake mod 0.82, D1 mod 6.6*, D1 mod confirm 23492*, D1 ag no DA 1616 and Isoprot counter active.
`CCOc1ccc(C(=O)OCC(=O)NCc2ccco2)cc1OCC` gave HEK293 NFkB inh 3, DAT uptake mod 0.63, AP ELISA ortho 1, Ec RNAP inh 0, D1 mod 7.7*, D1 mod confirm 12216*, D1 ag no DA 1596 and Isoprot counter active.
CCn1c(=N)c(C(=O)NC)cc2c(=O)n3cccc(C)c3nc21 was read as HEK293 NFkB inh 10, AP ELISA ortho 20, Ec RNAP inh -40 and D1 mod -1.2.
CCCc1nc2oc3c(NCC4CCCO4)ncnc3c2c2c1COC(C)(C)C2 (stereo unspecified) was read as HEK293 NFkB inh 17, DAT uptake mod 1.4, AP ELISA ortho 11, Ec RNAP inh 2, D1 mod 15*, D1 mod confirm 19660* and Isoprot counter active.
For NC(Cc1c[nH]c2ccccc12)C(=O)Nc1ccccc1 (stereo unspecified) the results were DAT uptake mod 1.5.
For C=CCn1c(SCC(=O)Nc2c(C)n(C)n(-c3ccccc3)c2=O)nc2sc(C)c(-c3ccccc3)c2c1=O the results were DAT uptake mod 0.38.
`CCCN(CCC)C(=O)Cn1c(=O)n(CCCCC(=O)NC2CCCC2)c(=O)c2ccccc21` gave HEK293 NFkB inh 17, DAT uptake mod -0.69, AP ELISA ortho 8, Ec RNAP inh 2 and D1 mod -0.23.
For C/C(CCc1oc2c(Br)cc(Br)cc2c1-c1ccc(C)o1)=N\O the results were DAT uptake mod -0.092.
For CC(C)C[C@H]1C(=O)N2CCC[C@H]2[C@]2(O)O[C@](NC(=O)[C@@H]3C=C4c5cccc6[nH]c(Br)c(c56)CC4N(C)C3)(C(C)C)C(=O)N12 (stereo partly specified) the results were DAT uptake mod 1.8, AP ELISA ortho 19, Ec RNAP inh 10, D1 mod 24*, D1 mod confirm 20940*, D1 ag no DA 18100* and Isoprot counter active.
Screening CN(C)c1ccc2c(c1)OC(N)=C(C#N)C2c1cccc(F)c1 (stereo unspecified) returned HEK293 NFkB inh 44*, DAT uptake mod -2.1, AP ELISA ortho 17, Ec RNAP inh -7, D1 mod 8.8*, D1 mod confirm 14124* and Isoprot counter active.
